An excerpt weighted towards active compounds, which were near 3.7% of everything screened.
Kir21 inh = inhibitors of mouse Kir2.1 inward-rectifier potassium channel. Inward rectifier potassium channel 2 (Mus musculus), P35561. 310,000 tested, 0.85% active. B-score at 10 µM. HEK293-Kir2.1, FluxOR thallium flux fluorescence; hits give low values;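 active = fluorescence ratio B-score at or below minus 3 SD of library scores, with starting-brightness B-score within 2 SD, cut at about -4.2 in these data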;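 also: channel flux triggered by added potassium and thallium sulfate stimulus; B-score of peak minus minimum fluorescence over baseline after thallium stimulus; more negative B-score means stronger Kir2.1 block with less thallium influx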
KCNK9 inh = KCNK9 potassium channel inhibitors, primary screen, HEK293 cells, thallium flux. FluxOR thallium flux fluorescence; hits give low values. B-score at 10 µM. 310,000 tested, 1.2% active. AID 488922, 2010;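 active = ratio B-score over 3 SD below the library mean, with starting fluorescence within 5 SD of its mean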;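 also: negative B-score means less thallium flux so channel inhibition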
Target sequence (Q9NPC2 whole entry, looked up): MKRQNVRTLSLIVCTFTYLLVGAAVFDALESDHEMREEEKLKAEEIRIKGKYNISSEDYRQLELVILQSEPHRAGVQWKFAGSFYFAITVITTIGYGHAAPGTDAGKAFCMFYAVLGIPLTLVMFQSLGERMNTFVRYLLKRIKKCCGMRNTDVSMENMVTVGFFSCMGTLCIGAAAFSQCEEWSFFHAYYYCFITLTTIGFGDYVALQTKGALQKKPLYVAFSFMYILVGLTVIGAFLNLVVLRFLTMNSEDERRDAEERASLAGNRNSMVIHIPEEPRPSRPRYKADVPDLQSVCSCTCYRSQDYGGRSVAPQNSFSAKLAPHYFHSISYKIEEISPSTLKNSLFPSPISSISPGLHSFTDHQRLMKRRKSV
KCNK3 inh = human KCNK3 channel inhibitors, primary screen, CHO cells, FluxOR thallium flux, B-score; Potassium channel subfamily K member 3 (Homo sapiens), O14649; FluxOR fluorescence; hits give low values; B-score at 10 µM; 340,000 tested, 0.84% active; AID 602410, 2012;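 active = B-score under library mean minus 4 SD, starting fluorescence ratio at most library mean plus 5 SD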;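 also: more negative B-score means stronger inhibition of thallium flux through KCNK3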
KCNQ1 pot = potentiators or activators of KCNQ1 channel, primary screen, cell-based, thallium flux, high-throughput; Potassium voltage-gated channel subfamily KQT member 1 (Homo sapiens), P51787; AID 2648, 2010; B-score at 10 µM; 310,000 tested, 0.35% active; CHO-K1 KCNQ1, thallium flux FluxOR fluorescence; hits give high values;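 active = fluorescence ratio B-score, a plate-corrected score, at least three library SD, with initial intensity B-score within 5 SD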
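Schedule – 37 °C overnight plating, 90-min dark dye load, 20-min compound pretreatment · System – stable KCNQ1 CHO-K1 line · Probe or stimulus – thallium- and potassium-containing depolarizing buffer · Measured by – kinetic FluxOR fluorescence, 10 s baseline plus 110 s post-stimulus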
KCNQ1 inh = inhibitors of human KCNQ1 channel, primary screen, cell-based, thallium flux, high-throughput; B-score at 10 µM; CHO-K1 KCNQ1, FluxOR thallium flux fluorescence; hits give high values; Potassium voltage-gated channel subfamily KQT member 1 (Homo sapiens), P51787; AID 2642, 2010; 310,000 tested, 1.3% active;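 active = compounds whose thallium flux B-score, printed positive for inhibition, exceeds three library SD while starting fluorescence stays within three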;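 also: channel opened by potassium depolarization with thallium stimulus after 20 min compound exposure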
hERG rescue = hERG rescue from dofetilide block, primary screen, cell-based, CHO-hERG, FluxOR thallium flux, dofetilide IC70; Voltage-gated inwardly rectifying potassium channel KCNH2 (Homo sapiens), Q12809; 310,000 tested, 0.51% active; dofetilide IC70 present; activation (rescue from dofetilide block), less the hit threshold, % at 10 µM;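 active = activation above the mean of controls blocked by dofetilide plus 5 SD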;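 also: thallium influx through hERG after potassium depolarization seen as dye fluorescence rise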
* marks the source's active call; other numbers are inactive results.

`O=C(CNC(=O)c1ccccc1F)N/N=C/c1cc(Br)ccc1OCc1ccccc1` gave Kir21 inh -0.19, KCNK9 inh -6.6*, KCNK3 inh inactive, KCNQ1 pot inactive, KCNQ1 inh inactive and hERG rescue -15.
Brc1ccc(-c2ccc(/C=N/Nc3nc4ccccc4[nH]3)o2)cc1 was read as Kir21 inh 0.45, KCNK9 inh inactive, KCNK3 inh inactive, KCNQ1 pot inactive, KCNQ1 inh inactive and hERG rescue -4.
Screening COc1ccc(CCN(C)C(=O)c2ccc(COc3ccccc3)o2)cc1OC returned Kir21 inh -5.8*, KCNK9 inh inactive, KCNK3 inh inactive, KCNQ1 pot inactive, KCNQ1 inh inactive and hERG rescue -11.
CCN(CC(=O)Nc1ccccc1C(F)(F)F)C(=O)CSCc1ccc(C)cc1 was read as Kir21 inh -1.8, KCNK9 inh inactive, KCNK3 inh inactive, KCNQ1 pot inactive, KCNQ1 inh inactive and hERG rescue -15.
Screening CCN(CC)S(=O)(=O)c1cccc(C(=O)NC(Cc2c[nH]c3ccccc23)c2nnc3n2CCC3)c1 (configuration not stated) returned Kir21 inh 0.34, KCNK9 inh inactive, KCNK3 inh inactive, KCNQ1 pot inactive, KCNQ1 inh inactive and hERG rescue -3.
For CC(C)C(c1nnnn1Cc1ccccc1)N1CCc2ccccc2C1 (configuration not stated) the results were Kir21 inh -0.56, KCNK9 inh inactive, KCNK3 inh inactive, KCNQ1 pot inactive, KCNQ1 inh inactive and hERG rescue -9.
Screening Cc1nc(=S)n(-c2ccccc2)[nH]1 returned Kir21 inh -0.7, KCNK9 inh inactive, KCNK3 inh inactive, KCNQ1 pot inactive, KCNQ1 inh inactive and hERG rescue -5.
For O=S(=O)(c1ccccc1)N(Cc1ccccc1)c1ccccn1 the results were Kir21 inh -6.7*, KCNK9 inh inactive, KCNK3 inh inactive, KCNQ1 pot inactive, KCNQ1 inh inactive and hERG rescue -2.
`COc1ccc(/C=C2\SC(=O)N(CC(=O)NCCCn3ccnc3)C2=O)cc1` gave Kir21 inh -0.24, KCNK9 inh inactive, KCNK3 inh inactive, KCNQ1 pot inactive, KCNQ1 inh 7* and hERG rescue -7.
Screening CC(C)(C)OC(=O)NCCCCCc1nnc(SCC(N)=O)o1 returned Kir21 inh 0.36, KCNK9 inh inactive, KCNK3 inh inactive, KCNQ1 pot inactive, KCNQ1 inh inactive and hERG rescue 4.6*.
Screening O=C(NC(=S)NCCC1=CCCCC1)c1ccco1 returned Kir21 inh 1.2, KCNK9 inh inactive, KCNK3 inh inactive, KCNQ1 pot 27*, KCNQ1 inh inactive and hERG rescue 30*.
For Cc1cccc(NC(=O)c2ccc(Cl)c(S(=O)(=O)N3CCc4ccccc43)c2)n1 the results were KCNK3 inh -11*.
`Cn1c(SCc2ccc(F)cc2Cl)nc2ccccc2c1=O` gave KCNK3 inh -8.9*.
`COc1cccc(CN2CC(C(=O)NCCN3CCOC3=O)CCC2=O)c1` (configuration not stated) gave Kir21 inh -0.56, KCNK9 inh inactive, KCNK3 inh inactive, KCNQ1 pot inactive, KCNQ1 inh inactive and hERG rescue -4.
`Cc1ccnc(NC(=O)c2ccc(S(=O)(=O)N3CCCCCC3)cc2)c1` gave Kir21 inh 0.8, KCNK9 inh inactive, KCNK3 inh inactive, KCNQ1 pot inactive, KCNQ1 inh inactive and hERG rescue -6.
Screening Cn1cc(CN2CCCC(CNC(=O)c3ccc4c(c3)OCO4)C2)c2ccccc21 (configuration not stated) returned Kir21 inh -0.04, KCNK9 inh inactive, KCNK3 inh inactive, KCNQ1 pot inactive, KCNQ1 inh inactive and hERG rescue -7.
`Cc1ccccc1-c1nnn(Cc2cccc(S(=O)(=O)N3CCOCC3)c2)n1` gave KCNK3 inh -9*.
For CCn1c(SCC(=O)N2CCCc3ccccc32)nnc1-c1ccco1 the results were Kir21 inh -0.01, KCNK9 inh inactive, KCNK3 inh inactive, KCNQ1 pot inactive, KCNQ1 inh inactive and hERG rescue -2.
COc1cc(CNC(C)c2ccccc2)cc(Cl)c1OCC(=O)Nc1ccccc1 (configuration not stated) was read as Kir21 inh -9.5*, KCNK9 inh inactive, KCNK3 inh inactive, KCNQ1 pot inactive, KCNQ1 inh inactive and hERG rescue -19.
Screening O=C1C(c2ccccc2)C(c2ccccc2)NC(c2ccccc2)C1c1ccccc1 (configuration not stated) returned Kir21 inh 0.05, KCNK9 inh inactive, KCNK3 inh inactive, KCNQ1 pot inactive, KCNQ1 inh inactive and hERG rescue 1.
`COc1ccc(C(=O)Oc2cc(/C=N/NS(=O)(=O)c3ccccc3)ccc2OC)cc1` gave Kir21 inh 1.1, KCNK9 inh inactive, KCNK3 inh inactive, KCNQ1 pot inactive, KCNQ1 inh inactive and hERG rescue -4.
`CCn1c(C)c(C(C)=O)c(N2CCN(c3ccccc3)CC2)nc1=S` gave Kir21 inh -0.88, KCNK9 inh inactive, KCNK3 inh inactive, KCNQ1 pot inactive, KCNQ1 inh inactive and hERG rescue -8.
`CC1=C(C(=O)Nc2ccccc2)C(c2ccco2)C(C#N)=C(SCC(=O)OC(C)C)N1` (configuration not stated) gave Kir21 inh 0.39, KCNK9 inh inactive, KCNK3 inh -9.8*, KCNQ1 pot inactive, KCNQ1 inh inactive and hERG rescue -25.
`CC(C(=O)N1CCc2ccccc21)N1CCN(S(=O)(=O)c2ccc(C(F)(F)F)cc2)CC1` (configuration not stated) gave KCNK3 inh inactive.
Screening O=C(NC(=S)N1CCN(c2ccc(C(F)(F)F)cc2[N+](=O)[O-])CC1)c1cccs1 returned Kir21 inh 0.02, KCNK9 inh inactive, KCNK3 inh inactive, KCNQ1 pot 10*, KCNQ1 inh inactive and hERG rescue 3.
